Measured values as given in ChEMBL document CHEMBL4411278, “Discovery of potent and selective inhibitors of the Escherichia coli M1-aminopeptidase via multicomponent solid-phase synthesis of tetrazole-peptidomimetics” (Eur J Med Chem, 2019).
Calls of active or inactive are those of the source. The calls are words filed in the database; no cut-off is given here.

What was measured:
Escherichia coli [1] = test: Reversible inhibition of recombinant Escherichia coli M1 aminopeptidase using Leu-pNA as substrate preincubated for 15 mins followed by substrate addition
Outline: (§1)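 Recombinant ePepN (partially purified by ion exchange) or porcine kidney cortex microsomal APN was pre-incubated 15 min at 25°C with inhibitor in DMSO (final ≤2% v/v), then 75 μM Leu-pNA (~1 KMapp) was added. Buffer was 50 mM Tris-HCl pH 8.0. A405 was read every 15 s for 3 min. Doses were double serial dilutions over 0.781–100 μM, and IC50 came from a logistic fit of residual activity (vi/v0); at least triplicate.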

Escherichia coli [2] = test: (§2) Inhibition of recombinant Escherichia coli M1 aminopeptidase using Leu-pNA as substrate preincubated for 15 mins followed by substrate addition; outline: as §1
[3] = as §2; outline: as §1
Escherichia coli [4] = test: Growth inhibition of Escherichia coli BL21 up to 100 uM after 3 to 20 hrs by spectrophotometric analysis; format: functional, organism-based
Outline: (§3)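 E. coli BL21 was inoculated at 1% from an overnight culture into LB. Compounds were added at eight concentrations (0.781–100 μM) from DMSO serial dilutions, with DMSO and 200 μg/mL ampicillin controls; four replicates. Plates were held at 37°C and raised to 42°C at 6 h. A595 was read at 0, 3, 6 and 20 h and normalized to the DMSO control (100% growth).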

[5] = Haemolytic activity in human erythrocytes assessed as induction of hemolysis at 100 uM after 20 hrs relative to control; format: cell-based, Erythrocyte; settings: read-out: Activity
Outline: (§4)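 Fresh human red blood cells were washed and resuspended in 145 mM NaCl, 10 mM Tris-HCl pH 7.4, adjusted so full lysis with Na2CO3 gives A540 ≈0.7. Cells were incubated with compounds for 3, 6 or 20 h, with untreated and 1% DMSO controls. Supernatant haemoglobin was measured after centrifugation.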

Erythrocyte [6] = test: Haemolytic activity in human erythrocytes assessed as induction of hemolysis after 3 hrs; format: cell-based; outline: as §4
Erythrocyte [7] = test: Haemolytic activity in human erythrocytes assessed as induction of hemolysis after 20 hrs; format: cell-based; outline: as §4
Escherichia coli [8] = test: Noncompetitive inhibition of recombinant Escherichia coli M1 aminopeptidase assessed as Km for substrate at 1.56 uM using Leu-pNA as substrate preincubated for 15 mins followed by substrate addition by Lineweaver-Burk double reciprocal plot analysis (reference value: 120 umol/L)
Escherichia coli [9] = test: Reversible inhibition of recombinant Escherichia coli M1 aminopeptidase using Leu-pNA as substrate preincubated for 45 mins followed by substrate addition; settings: in the assay text read “15 mins” for “45 mins”
Outline: (§5)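 The time to reach inhibition equilibrium was tested by pre-incubating recombinant ePepN with inhibitor for 5, 10, 15, 30 or 45 min at 25°C. Residual activity was then measured on 75 μM Leu-pNA in 50 mM Tris-HCl pH 8.0, reading A405 continuously against a DMSO control.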

Escherichia coli [10] = test: (§6) Inhibition of recombinant Escherichia coli M1 aminopeptidase using Leu-pNA as substrate preincubated for 45 mins followed by substrate addition; outline: as §5
[11] = as §6; settings: in the assay text read “15 mins” for “45 mins”; outline: as §5
Escherichia coli [12] = test: Noncompetitive inhibition of recombinant Escherichia coli M1 aminopeptidase assessed as Vmax for substrate at 3.125 uM using Leu-pNA as substrate preincubated for 15 mins followed by substrate addition by Lineweaver-Burk double reciprocal plot analysis (reference value: 125 10^-3OD/min)
Escherichia coli [13] = test: Noncompetitive inhibition of recombinant Escherichia coli M1 aminopeptidase assessed as Km for substrate at 6.25 uM using Leu-pNA as substrate preincubated for 15 mins followed by substrate addition by Lineweaver-Burk double reciprocal plot analysis (reference value: 120 umol/L)
[14] = Cytotoxicity against mouse P3X63Ag assessed as reduction in cell viability after 20 hrs by MTT assay
Outline: (§7)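 P3X63Ag murine myeloma cells were grown in DMEM-F12 with 10% FCS at 37°C, 5% CO2. For the assay they were plated in serum-free DMEM-F12 and exposed to compounds for 3, 6 or 20 h. After a PBS wash, cells got MTT for 3 h and crystals were dissolved in DMSO. Absorbance was read at 450 nm (620 nm reference), and viability calculated as 100×At/Ac versus untreated cells.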

[15] = Inhibition of M1 aminopeptidase in porcine kidney cortex microsomes using Leu-pNA as substrate preincubated for 15 mins followed by substrate addition; design: species or system Sus scrofa
Escherichia coli [16] = test: Noncompetitive inhibition of recombinant Escherichia coli M1 aminopeptidase assessed as Vmax for substrate at 6.25 uM using Leu-pNA as substrate preincubated for 15 mins followed by substrate addition by Lineweaver-Burk double reciprocal plot analysis (reference value: 125 10^-3OD/min)
Erythrocyte [17] = test: Haemolytic activity in human erythrocytes assessed as induction of hemolysis after 6 hrs; format: cell-based; outline: as §4
[18] = Cytotoxicity against mouse P3X63Ag assessed as reduction in cell viability after 3 hrs by MTT assay; outline: as §7
Escherichia coli [19] = test: Noncompetitive inhibition of recombinant Escherichia coli M1 aminopeptidase assessed as Vmax for substrate at 1.56 uM using Leu-pNA as substrate preincubated for 15 mins followed by substrate addition by Lineweaver-Burk double reciprocal plot analysis (reference value: 125 10^-3OD/min)
[20] = Cytotoxicity against mouse P3X63Ag assessed as reduction in cell viability after 6 hrs by MTT assay; outline: as §7
Escherichia coli [21] = test: Noncompetitive inhibition of recombinant Escherichia coli M1 aminopeptidase assessed as Km for substrate at 3.125 uM using Leu-pNA as substrate preincubated for 15 mins followed by substrate addition by Lineweaver-Burk double reciprocal plot analysis (reference value: 120 umol/L)
[22] = Selectivity index, ratio of IC50 for M1 aminopeptidase in porcine kidney cortex microsomes to IC50 for recombinant Escherichia coli M1 aminopeptidase
[23] = Cytotoxicity against mouse P3X63Ag assessed as reduction in cell viability at 50 uM after 6 hrs by MTT assay relative to control; outline: as §7
[24] = Cytotoxicity against mouse P3X63Ag assessed as reduction in cell viability at 50 uM after 20 hrs by MTT assay relative to control; outline: as §7
[25] = Cytotoxicity against mouse P3X63Ag assessed as reduction in cell viability at 50 uM after 3 hrs by MTT assay relative to control; outline: as §7
Escherichia coli [26] = test: Growth inhibition of Escherichia coli BL21 after 20 hrs by spectrophotometric analysis; format: functional, organism-based; settings: BL21, BL21, 20 h; outline: as §3
Escherichia coli [27] = test: Growth inhibition of Escherichia coli BL21 after 3 to 6 hrs by spectrophotometric analysis; format: functional, organism-based; outline: as §3

Compound | inhibition (Escherichia coli [1]) | inhibition (Escherichia coli [2]) | IC50 [3] | other results
COc1ccc(C(N[C@@H](Cc2c[nH]c3ccccc23)C(=O)O)c2nnnn2Cc2ccccc2)cc1 (some centres not stated) | Active | Dose-dependent effect | 7.2 µM | 
COc1ccc(C(N[C@H](C(=O)O)C(C)C)c2nnnn2Cc2ccccc2)cc1 (some centres not stated) |  |  | > 1000 µM | growth inhibition (GI) (Escherichia coli [4]): inactive
CC(C)[C@H](NCc1nnnn1CCCc1ccccc1)C(=O)O | Active | Dose-dependent effect | 170 µM | 
O=C(O)[C@H](Cc1c[nH]c2ccccc12)NCc1nnnn1C1CCCCC1 | Active | Dose-dependent effect | 110 µM | 
CC(C)[C@H](NC(c1ncc[nH]1)c1nnnn1CCCc1ccccc1)C(=O)O (some centres not stated) | Active | Dose-dependent effect | 470 µM | 
CC(C)[C@H](NC(c1ncc[nH]1)c1nnnn1C1CCCCC1)C(=O)O (some centres not stated) | Active | Dose-dependent effect | 127 µM | 
O=C(O)[C@H](Cc1ccccc1)NC(c1ccco1)c1nnnn1Cc1ccccc1 (some centres not stated) | Active | Dose-dependent effect | 17 µM | 
CC(C)C[C@H](NC(=O)[C@@H](O)[C@H](N)Cc1ccccc1)C(=O)O [UBENIMEX] |  |  | 7 µM | growth inhibition (GI) (Escherichia coli [4]): inactive
O=C(O)[C@H](Cc1c[nH]c2ccccc12)NC(c1ccco1)c1nnnn1Cc1ccccc1 (some centres not stated) |  |  |  | hemolysis at 20 h, 100 µM [5]: 15%; HC20 (Erythrocyte [6]): > 100 µM; HC20 (Erythrocyte [7]): > 100 µM; Km (Escherichia coli [8]): 71.3 µM; inhibition (Escherichia coli [9]): Active; inhibition (Escherichia coli [10]): Dose-dependent effect; IC50 [11]: 0.26 µM; Vmax (Escherichia coli [12]): 34.5 mOD/min; Km (Escherichia coli [13]): 61.4 µM; IC50 [14]: > 100 µM; IC50 [15]: 6100 µM; Vmax (Escherichia coli [16]): 23.3 mOD/min; HC20 (Erythrocyte [17]): > 100 µM; IC50 [18]: > 100 µM; Vmax (Escherichia coli [19]): 45.5 mOD/min; growth inhibition (GI) (Escherichia coli [4]): inactive; IC50 [20]: > 100 µM; Km (Escherichia coli [21]): 69.3 µM; Ratio IC50 [22]: 23500
O=C(O)[C@H](Cc1c[nH]c2ccccc12)NC(c1ccco1)c1nnnn1C1CCCCC1 (some centres not stated) | Active | Dose-dependent effect | 2.2 µM | hemolysis at 20 h, 100 µM [5]: 40%; HC20 (Erythrocyte [6]): 80 µM; HC20 (Erythrocyte [7]): 55 µM; Activity [23]: <= 50%; Activity [24]: <= 50%; IC50 [14]: 100 µM; IC50 [15]: 2000 µM; HC20 (Erythrocyte [17]): 70 µM; Activity [25]: <= 60%; IC50 [18]: > 100 µM; growth inhibition (GI) (Escherichia coli [4]): inactive; IC50 [20]: > 100 µM; Ratio IC50 [22]: 909
CC(C)[C@H](NC(c1cccnc1)c1nnnn1C1CCCCC1)C(=O)O (some centres not stated) | Active | Dose-dependent effect | 27 µM | 
O=C(O)[C@H](Cc1ccccc1)NC(c1ccco1)c1nnnn1C1CCCCC1 (some centres not stated) | Active | Dose-dependent effect | 41 µM | 
COc1ccc(C(N[C@H](C(=O)O)C(C)C)c2nnnn2CCCc2ccccc2)cc1 (some centres not stated) | Active | Dose-dependent effect | 160 µM | 
COc1ccc(C(N[C@@H](Cc2ccc(OCc3ccccc3)cc2)C(=O)O)c2nnnn2C2CCCCC2)cc1 (some centres not stated) | Active | Dose-dependent effect | 1.4 µM | hemolysis at 20 h, 100 µM [5]: 40%; HC20 (Erythrocyte [6]): > 100 µM; IC50 (Escherichia coli [26]): < 100 µM; HC20 (Erythrocyte [7]): 65 µM; Activity [23]: <= 50%; Activity [24]: <= 50%; IC50 [14]: 100 µM; IC50 [15]: 1580 µM; IC50 (Escherichia coli [27]): < 50 µM; HC20 (Erythrocyte [17]): 70 µM; Activity [25]: <= 60%; IC50 [18]: > 100 µM; IC50 [20]: 100 µM; Ratio IC50 [22]: 1130
COc1ccc(C(N[C@@H](Cc2c[nH]c3ccccc23)C(=O)O)c2nnnn2C2CCCCC2)cc1 (some centres not stated) | Active | Dose-dependent effect | 630 µM | 
O=C(O)[C@H](Cc1c[nH]c2ccccc12)NC(c1cccnc1)c1nnnn1C1CCCCC1 (some centres not stated) | Active | Dose-dependent effect | 22 µM | 
O=C(O)[C@H](Cc1ccc(OCc2ccccc2)cc1)NCc1nnnn1C1CCCCC1 | Active | Dose-dependent effect | 44 µM | 
O=C(O)[C@H](Cc1c[nH]c2ccccc12)NC(c1ncc[nH]1)c1nnnn1C1CCCCC1 (some centres not stated) | Active | Dose-dependent effect | 48 µM | 
O=C(O)[C@H](Cc1c[nH]c2ccccc12)NC(c1ncc[nH]1)c1nnnn1Cc1ccccc1 (some centres not stated) | Active | Dose-dependent effect | 25 µM | 
CC(C)[C@H](NCc1nnnn1Cc1ccccc1)C(=O)O | Active | Dose-dependent effect | 47 µM | 
COc1ccc(C(N[C@H](C(=O)O)C(C)C)c2nnnn2C2CCCCC2)cc1 (some centres not stated) | Active | Dose-dependent effect | 90 µM | 
CC(C)[C@H](NC(c1ncc[nH]1)c1nnnn1Cc1ccccc1)C(=O)O (some centres not stated) | Active | Dose-dependent effect | 71 µM | 
